Test results taken from ChEMBL document CHEMBL5647697, “Akt inhibition synergizes with polycomb repressive complex 2 inhibition in the treatment of multiple myeloma” (2019).
Activity calls are given as the source filed them. The rule behind the calls is not given here.

Assays:
[1] = tested on: OPM-2/BTZ; test: Downregulation of EZH2 mRNA expression in human OPM-2/BTZ cells at 3 micromol/L after 24 hrs by qRT-PCR analysis; type: functional, cell-based; settings: dose 3.0 µmol/L
[2] = tested on: MM1.S; test: Downregulation of EZH2 protein expression in human MM1.S cells at 0.3 to 5 micromol/L for 6 to 48 hrs by Western blot analysis; type: functional, cell-based; settings: dose 0.3-5 µmol/L, time 6-48 hrs
Summary of the method: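 MM.1S and H929 cells exposed to TAS-117 at the indicated doses for 48 h, or to 5 μmol/L for the indicated times. Immunoblot with GAPDH, Akt and H3 as loading controls; EZH2 quantified relative to GAPDH.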

[3] = tested on: NCI-H929; test: Downregulation of phospho-Rb protein expression in human NCI-H929 cells incubated at 0.3 to 3 micromol/L for 48 hrs by Western blot analysis; type: functional, cell-based; settings: dose 0.3-3 µmol/L
Summary of the method: (§1)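 MM.1S and H929 cells given TAS-117 at the indicated doses for 48 h. Protein levels assessed by immunoblot.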

[4] = target: T1, Serine/threonine-protein kinase AKT (Homo sapiens) (UniProt P31751+Q9Y243+P31749); test: Inhibition of Akt phosphorylation in human NCI-H929 cells at 0.3 to 5 micromol/L for 6 to 48 hrs by Western blot analysis; type: cell-based; settings: dose 0.3-5 µmol/L, time 6-48 hrs
T1 sequence (P31749 whole entry, looked up): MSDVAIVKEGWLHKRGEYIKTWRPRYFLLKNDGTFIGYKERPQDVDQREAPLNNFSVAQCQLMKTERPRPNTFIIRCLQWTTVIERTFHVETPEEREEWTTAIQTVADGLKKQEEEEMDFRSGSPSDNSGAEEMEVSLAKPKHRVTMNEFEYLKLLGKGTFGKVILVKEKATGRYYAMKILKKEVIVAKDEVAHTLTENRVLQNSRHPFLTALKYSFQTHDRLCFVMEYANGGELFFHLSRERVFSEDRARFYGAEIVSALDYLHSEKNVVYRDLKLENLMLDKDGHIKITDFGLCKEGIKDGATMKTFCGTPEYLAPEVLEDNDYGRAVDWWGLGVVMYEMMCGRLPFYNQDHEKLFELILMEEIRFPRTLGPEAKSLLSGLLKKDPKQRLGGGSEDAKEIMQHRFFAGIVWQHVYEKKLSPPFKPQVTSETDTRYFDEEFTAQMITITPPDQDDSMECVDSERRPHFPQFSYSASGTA
T1 sequence (P31751 whole entry, looked up): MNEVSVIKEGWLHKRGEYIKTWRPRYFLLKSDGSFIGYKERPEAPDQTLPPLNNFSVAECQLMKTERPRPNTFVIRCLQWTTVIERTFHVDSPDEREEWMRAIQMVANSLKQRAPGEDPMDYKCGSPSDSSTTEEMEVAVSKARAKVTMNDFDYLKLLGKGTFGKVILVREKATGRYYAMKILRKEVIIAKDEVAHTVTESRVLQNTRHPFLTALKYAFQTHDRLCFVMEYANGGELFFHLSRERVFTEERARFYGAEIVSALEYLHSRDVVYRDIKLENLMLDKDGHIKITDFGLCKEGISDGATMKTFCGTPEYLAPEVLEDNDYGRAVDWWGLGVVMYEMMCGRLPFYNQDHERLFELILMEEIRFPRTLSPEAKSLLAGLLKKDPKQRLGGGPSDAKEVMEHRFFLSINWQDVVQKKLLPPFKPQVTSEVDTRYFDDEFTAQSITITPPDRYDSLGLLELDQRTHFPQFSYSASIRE
T1 sequence (Q9Y243 whole entry, looked up): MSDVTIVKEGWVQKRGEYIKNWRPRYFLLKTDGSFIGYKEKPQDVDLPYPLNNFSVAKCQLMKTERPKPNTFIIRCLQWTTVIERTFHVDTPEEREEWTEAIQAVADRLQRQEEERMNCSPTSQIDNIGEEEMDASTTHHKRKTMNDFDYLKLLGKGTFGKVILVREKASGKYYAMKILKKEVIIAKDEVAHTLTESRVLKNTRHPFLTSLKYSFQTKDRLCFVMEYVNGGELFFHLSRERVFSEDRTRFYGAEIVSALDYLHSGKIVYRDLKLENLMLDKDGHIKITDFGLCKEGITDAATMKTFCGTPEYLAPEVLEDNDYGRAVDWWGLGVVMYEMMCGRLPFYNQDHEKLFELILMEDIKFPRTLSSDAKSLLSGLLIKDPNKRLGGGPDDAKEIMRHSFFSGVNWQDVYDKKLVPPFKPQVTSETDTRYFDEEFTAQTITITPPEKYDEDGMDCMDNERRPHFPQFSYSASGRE
Summary of the method: (§2)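 MM.1S and H929 cells were treated with graded doses for 48 h, or with 5 μmol/L for the stated times. Lysates were immunoblotted, with GAPDH, total Akt and H3 as loading controls.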

[5] = target: T1, Serine/threonine-protein kinase AKT (Homo sapiens); test: Inhibition of Akt phosphorylation in human MM1.S cells at 0.3 to 5 micromol/L for 6 to 48 hrs by Western blot analysis; type: cell-based; settings: dose 0.3-5 µmol/L, time 6-48 hrs; summary of the method: as §2
[6] = tested on: MM1.S; test: Downregulation of E2F2 mRNA expression in human MM1.S cells incubated at 0.3 to 3 micromol/L for 24 hrs by qRT-PCR analysis; type: functional, cell-based; settings: dose 0.3-3 µmol/L
Summary of the method: (§3)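 MM.1S and H929 cells given TAS-117 at the indicated doses for 24 h. mRNA measured by RT-qPCR, fold change after normalization to GAPDH; SD of triplicates; significance versus untreated control.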

[7] = tested on: NCI-H929; test: Downregulation of E2F2 mRNA expression in human NCI-H929 cells incubated at 0.3 to 3 micromol/L for 24 hrs by qRT-PCR analysis; type: functional, cell-based; settings: dose 0.3-3 µmol/L; summary of the method: as §3
[8] = tested on: OPM-2/BTZ; test: Downregulation of E2F1 protein expression in human OPM-2/BTZ cells incubated at 0.3 to 3 micromol/L for 48 hrs by Western blot analysis; type: functional, cell-based; settings: dose 0.3-3 µmol/L
[9] = tested on: MM1.S; test: Downregulation of CDK2 protein expression in human MM1.S cells incubated at 0.3 to 3 micromol/L for 48 hrs by Western blot analysis; type: functional, cell-based; settings: dose 0.3-3 µmol/L; summary of the method: as §1
[10] = tested on: MM1.S; test: Synergistic activity against human MM.1S cells assessed as combination index […] in presence of 1.25 uM UNC1999 […] at 0.5 uM incubated for 48 hrs by […] assay; type: functional
Summary of the method: (§4)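 Cells were exposed to the EZH2/EZH1 inhibitor (UNC1999 or GSK126) for 72 h in total, with the Akt inhibitor added for the last 48 h. Viability was read by MTS assay relative to untreated control cells, in triplicate. The combination index for each dose pair came from isobologram analysis.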

[11] = tested on: MM1.S; test: Synergistic activity against human MM.1S cells assessed as combination index preincubated in presence of 1.25 uM GSK126 […] at 0.25 uM incubated for 48 hrs by […]; type: functional; summary of the method: as §4
[12] = tested on: MM1.S; test: Synergistic activity against human MM.1S cells assessed as combination index […] at 0.125 uM incubated for 48 hrs by […]; type: functional; summary of the method: as §4
[13] = tested on: OPM-2/BTZ; test: Synergistic activity against human OPM-2/BTZ cells assessed as combination index preincubated in presence of 1.25 uM UNC1999 for 72 hrs followed by compound addition at 0.5 uM incubated for 48 hrs by MTT assay; type: functional
[14] = tested on: OPM-2/BTZ; test: Synergistic activity against human OPM-2/BTZ cells assessed as combination index preincubated in presence of 2.5 uM UNC1999 for 72 hrs followed by compound addition at 0.5 uM incubated for 48 hrs by MTT assay; type: functional
[15] = tested on: OPM-2/BTZ; test: Synergistic activity against human OPM-2/BTZ cells assessed as combination index preincubated in presence of 1.25 uM GSK126 for 72 hrs followed by compound addition at 0.5 uM incubated for 48 hrs by MTT assay; type: functional
[16] = tested on: OPM-2/BTZ; test: Synergistic activity against human OPM-2/BTZ cells assessed as combination index preincubated in presence of 1.25 uM GSK126 for 72 hrs followed by compound addition at 1 uM incubated for 48 hrs by MTT assay; type: functional
[17] = tested on: OPM-2; test: Synergistic activity against human OPM-2 cells assessed as combination index preincubated in presence of 5 uM GSK126 for 72 hrs followed by compound addition at 5 uM incubated for 48 hrs by MTT assay; type: functional
[18] = tested on: MM1.S; test: Induction of apoptosis in human MM1.S cells assessed as early apoptotic cells at 2 micromol/L incubated for 12 hrs by annexin V/PI staining based flow cytometry (reference value: 8.03%); type: functional; settings: dose 2 µmol/L, at 2 µM
[19] = tested on: MM1.S; test: Induction of apoptosis in human MM1.S cells assessed as early apoptotic cells preincubated in presence of 5 micromol/L UNC1999 for 48 hrs followed by compound addition at 2 micromol/L incubated for 12 hrs by annexin V/PI staining based flow cytometry (reference value: 8.03%); type: functional; settings: dose 2 µmol/L, at 2 µM
[20] = tested on: MM1.S; test: Upregulation of EZH1 mRNA expression in human MM1.S cells at 0.03 to 3 micromo/L at 6 to 48 hrs by qRT-PCR analysis; type: functional, cell-based; settings: dose 0.03-3 µmol/L, time 6-48 hrs
Summary of the method: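 EZH1 mRNA was measured by qRT-PCR in MM.1S and H929 cells. Dose series: cells were treated with graded TAS-117 for 24 h. Time course: cells were treated with 3 μmol/L for the indicated times. Fold change is after GAPDH normalization, relative to the untreated control. Data are SD of triplicates.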

[21] = tested on: NCI-H929; test: Upregulation of EZH1 protein expression in human NCI-H929 cells at 0.03 to 3 micromol/L after 48 hrs by Western blot analysis; type: functional, cell-based; settings: dose 0.03-3 µmol/L
Summary of the method: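 MM.1S and H929 cells were treated with graded TAS-117 for 48 h. EZH1 was detected by immunoblot and quantified relative to the GAPDH loading control.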

[22] = tested on: OPM-2/BTZ; test: Upregulation of EZH1 protein expression in human OPM-2/BTZ cells at 0.03 to 3 micromol/L after 48 hrs by Western blot analysis; type: functional, cell-based; settings: dose 0.03-3 µmol/L
[23] = tested on: NCI-H929; test: Induction of apoptosis in human NCI-H929 cells assessed as viable cells at 5 micromol/L incubated for 48 hrs by annexin V/PI staining based flow cytometry (reference value: 95.6%); type: functional; settings: NCI-H929, 48 h, dose 5 µmol/L, read-out: Activity
[24] = tested on: NCI-H929; test: Induction of apoptosis in human NCI-H929 cells assessed as late apoptotic cells preincubated in presence of 5 micromol/L UNC1999 for 48 hrs followed by compound addition at 2 micromol/L incubated for 12 hrs by annexin V/PI staining based flow cytometry (reference value: […]%); type: functional; settings: dose 2 µmol/L
[25] = tested on: NCI-H929; test: Induction of apoptosis in human NCI-H929 cells assessed as early apoptotic cells preincubated in presence of 5 micromol/L UNC1999 for 48 hrs followed by compound addition at 2 micromol/L incubated for 12 hrs by annexin V/PI staining based flow cytometry (reference value: 0.37%); type: functional; settings: dose 2 µmol/L, at 2 µM

In the case of `C[C@]1(O)C[C@@](N)(c2ccc(-c3nc4n(c3-c3ccccc3)COc3ccncc3-4)cc2)C1` [PIFUSERTIB], the Activity [1] is reported as “Active”, the Activity [2] is reported as “Active” and the Activity [3] is reported as “Active”. The inhibition [4] was “Active”, the inhibition [5] was “Active” and the Activity [6] was “Active”. For the same molecule, the Activity [7] was “Active”, the Activity [8] was “Active” and the Activity [9] was “Active”. It also gave a CI [10] of 0.357, a CI [11] of 0.954 and a CI [12] of 0.532. For the same molecule, the CI [13] was 0.74, the CI [14] was 0.499 and the CI [15] was 0.624. The CI [16] was 0.923, the CI [17] was 5.39 and the Activity [18] was 9.49%. For the same molecule, the Activity [19] was 40.7%, the Activity [20] was “Dose-Dependent Effect” and the Activity [21] was “Active”. The Activity [22] was “Active”, the viability at 5 µM [23] was 82.7% and the Activity [24] was 11.3%. For the same molecule, the Activity [25] was 16.1%.
